Results as given in ChEMBL document CHEMBL1799979, “Antifolate and antiproliferative activity of 6,8,10-triazaspiro[4.5]deca-6,8-dienes and 1,3,5-triazaspiro[5.5]undeca-1,3-dienes” (Bioorg Med Chem, 2010).
pIC50: −log10 of the molar value.

Experiments:
A549 [1] = test: Growth inhibition of human A549 cells assessed as cell growth at 6.4 uM after 72 hrs by fluorometric microculture cytotoxicity assay in presence of 100 uM hypoxanthine relative to untreated control; format: functional; set-up: scale not given: the % may be the effect or the level left
Method in brief: (§1)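 A549 cells were seeded and incubated 24 h, then medium was swapped for medium holding a fixed compound concentration alone, or with 20 µM thymidine, 100 µM hypoxanthine, or both. Twelve wells were used per solution, with solvent-matched controls. After 72 h, cells were PBS-washed, given FDA 2 µg/mL for 45 min at 37 °C, and fluorescence read at ex 485/em 535 nm. Growth is relative to control, as mean (SEM), n = 3.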

A549 [2] = test: Growth inhibition of human A549 cells assessed as cell growth at 6.4 uM after 72 hrs by fluorometric microculture cytotoxicity assay relative to untreated control; format: functional; settings: A549, 72 h, read-out: Activity; method in brief: as §1
A549 [3] = test: Growth inhibition of human A549 cells assessed as cell growth at 6.4 uM after 72 hrs by fluorometric microculture cytotoxicity assay in presence of 100 uM hypoxanthine and 20 uM thymidine relative to untreated control; format: functional; set-up: scale not given: the % may be the effect or the level left; method in brief: as §1
A549 [4] = test: Growth inhibition of human A549 cells assessed as cell growth at 6.4 uM after 72 hrs by fluorometric microculture cytotoxicity assay in presence of 20 uM thymidine relative to untreated control; format: functional; set-up: scale not given: the % may be the effect or the level left; method in brief: as §1
A549 [5] = test: Antiproliferative activity against human A549 cells after 72 hrs by fluorometric microculture cytotoxicity assay; settings: A549, 72 h
Dihydrofolate reductase = target: T1, Dihydrofolate reductase (Bos taurus, UniProt P00376); test: Inhibition of bovine liver DHFR using dihydrofolic acid substrate by UV-visible spectrophotometry
T1 sequence (P00376 whole entry): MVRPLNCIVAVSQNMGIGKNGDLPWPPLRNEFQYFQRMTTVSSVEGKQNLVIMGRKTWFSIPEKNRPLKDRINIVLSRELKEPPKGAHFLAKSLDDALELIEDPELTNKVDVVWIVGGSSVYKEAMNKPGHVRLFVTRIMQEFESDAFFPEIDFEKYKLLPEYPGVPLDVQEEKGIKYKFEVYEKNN

A549 [6] = test: Growth inhibition of human A549 cells assessed as cell growth at 270 nM after 72 hrs by fluorometric microculture cytotoxicity assay relative to untreated control; format: functional; settings: A549, 72 h, read-out: Activity; method in brief: as §1
A549 [7] = test: Growth inhibition of human A549 cells assessed as cell growth at 270 nM after 72 hrs by fluorometric microculture cytotoxicity assay in presence of 100 uM hypoxanthine relative to untreated control; format: functional; set-up: scale not given: the % may be the effect or the level left; method in brief: as §1
A549 [8] = test: Growth inhibition of human A549 cells assessed as cell growth at 270 nM after 72 hrs by fluorometric microculture cytotoxicity assay in presence of 100 uM hypoxanthine and 20 uM thymidine relative to untreated control; format: functional; set-up: scale not given: the % may be the effect or the level left; method in brief: as §1
A549 [9] = test: Growth inhibition of human A549 cells assessed as cell growth at 270 nM after 72 hrs by fluorometric microculture cytotoxicity assay in presence of 20 uM thymidine relative to untreated control; format: functional; set-up: scale not given: the % may be the effect or the level left; method in brief: as §1
A549 [10] = test: Growth inhibition of human A549 cells assessed as cell growth at 370 nM after 72 hrs by fluorometric microculture cytotoxicity assay in presence of 100 uM hypoxanthine relative to untreated control; format: functional; set-up: scale not given: the % may be the effect or the level left; method in brief: as §1
A549 [11] = test: Growth inhibition of human A549 cells assessed as cell growth at 370 nM after 72 hrs by fluorometric microculture cytotoxicity assay in presence of 20 uM thymidine relative to untreated control; format: functional; set-up: scale not given: the % may be the effect or the level left; method in brief: as §1
A549 [12] = test: Growth inhibition of human A549 cells assessed as cell growth at 370 nM after 72 hrs by fluorometric microculture cytotoxicity assay in presence of 100 uM hypoxanthine and 20 uM thymidine relative to untreated control; format: functional; set-up: scale not given: the % may be the effect or the level left; method in brief: as §1
A549 [13] = test: Growth inhibition of human A549 cells assessed as cell growth at 370 nM after 72 hrs by fluorometric microculture cytotoxicity assay relative to untreated control; format: functional; settings: A549, 72 h, read-out: Activity; method in brief: as §1

| Compound | pIC50 (Dihydrofolate reductase) | pIC50 (A549 [5]) | further results |
| --- | --- | --- | --- |
| Nc1nc2[nH]cc(CCc3ccc(C(=O)N[C@@H](CCC(=O)O)C(=O)O)cc3)c2c(=O)[nH]1 [PEMETREXED] | – | – | Activity (A549 [1]): 12.6%; growth at 6.4 µM (A549 [2]): 11.7%; Activity (A549 [3]): 99.3%; Activity (A549 [4]): 84.5% |
| CC(C)(C)c1ccc(OCCCON2C(N)=NC(N)=NC23CCCCC3)cc1 | 7.67 | 6.30 | – |
| NC1=NC2(CCCCC2)N(OCCCOc2ccc(F)cc2)C(N)=N1 | 7.81 | 7.23 | – |
| CC(C)(C)c1ccc(OCCCON2C(N)=NC(N)=NC23CCCC3)cc1 | 7.77 | 6.80 | – |
| NC1=NC2(CCCC2)N(OCCCOc2ccccc2)C(N)=N1 | – | 7.40 | – |
| NC1=NC2(CCCCC2)N(OCCCOc2ccc([N+](=O)[O-])cc2)C(N)=N1 | 7.83 | 6.48 | – |
| Cc1ccc(OCCCON2C(N)=NC(N)=NC23CCCCC3)cc1 | 7.76 | 7.08 | – |
| NC1=NC2(CCCCC2)N(OCCCOc2ccc(Cl)cc2)C(N)=N1 | 7.86 | 7.30 | – |
| CN(Cc1cnc2nc(N)nc(N)c2n1)c1ccc(C(=O)N[C@@H](CCC(=O)O)C(=O)O)cc1 [METHOTREXATE] | – | 7.43 | Activity (A549 [10]): 16%; Activity (A549 [11]): 77.3%; Activity (A549 [12]): 96.6%; growth at 0.37 µM (A549 [13]): 14.3% |
| NC1=NC2(CCCCC2)N(OCCCOc2ccccc2)C(N)=N1 | – | 7.16 | – |

More lines, main results first:

| pIC50 (Dihydrofolate reductase) | Compound | pIC50 (A549 [5]) | further results |
| --- | --- | --- | --- |
| 8.02 | Cc1ccc(OCCCON2C(N)=NC(N)=NC23CCCC3)cc1 | 7.32 | – |
| 8.25 | NC1=NC2(CCCCC2)N(OCCCOc2ccc(S(N)(=O)=O)cc2)C(N)=N1 | 6.78 | – |
| 8.14 | Cl.NC1=NC2(CCCC2)N(OCCCOc2ccc(Cl)cc2)C(N)=N1 | 7.57 | growth at 0.27 µM (A549 [6]): 15.2%; Activity (A549 [7]): 14.3%; Activity (A549 [8]): 90%; Activity (A549 [9]): 68% |
| 8.04 | CC(=O)c1ccc(OCCCON2C(N)=NC(N)=NC23CCCC3)cc1 | 7.22 | – |
| 8.21 | COc1ccc(OCCCON2C(N)=NC(N)=NC23CCCCC3)cc1 | 7.29 | – |
| 8.01 | N#Cc1ccc(OCCCON2C(N)=NC(N)=NC23CCCCC3)cc1 | 6.93 | – |
| 7.95 | COc1ccc(OCCCON2C(N)=NC(N)=NC23CCCC3)cc1 | 7.23 | – |
| 7.88 | CC(=O)c1ccc(OCCCON2C(N)=NC(N)=NC23CCCCC3)cc1 | 6.84 | – |
| 8.00 | NC1=NC2(CCCC2)N(OCCCOc2ccc(F)cc2)C(N)=N1 | 7.23 | – |
| 8.12 | N#Cc1ccc(OCCCON2C(N)=NC(N)=NC23CCCC3)cc1 | 7.22 | – |
| 8.08 | NC1=NC2(CCCC2)N(OCCCOc2ccc([N+](=O)[O-])cc2)C(N)=N1 | 7.18 | – |
